Source: paper PMC6104147 (Journal of Pharmaceutical Analysis, 2018)

Key:
Stock solution stability = type: physicochemical; settings: stock solution in methanol; for Long-term stability of stock solution, time with no significant change: 5 °C
Summary of the method: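 Methanol stock solutions of the analyte (500 µg/mL) and its deuterated internal standard (100 µg/mL) were tested for short-term and long-term stability. Working solutions were made by dilution in methanol. Stock and working solutions were stored at 2–8 °C.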

[1] = Stability of tadalafil in human plasma under storage and process conditions; type: in vitro ADME
PDE-5 = settings: cited from earlier work
Whole blood stability = type: in vitro ADME, human; settings: 25 °C
[2] = type: in vivo, human
Summary of the method: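 Single oral 20 mg tablet dose, test vs reference formulation, given fasting to 24 healthy Indian subjects. The test compound was measured in plasma by LC-MS/MS with a deuterated internal standard. 200 µL plasma was extracted on Strata-X-C SPE and run on a Synergi Hydro-RP C18 column. Mobile phase was methanol:10 mM ammonium formate pH 4.0 (90:10) at 0.9 mL/min, with positive ESI MRM. Calibration range was 0.50–500 ng/mL, and non-compartmental PK was calculated.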

[3] = cited from earlier work
[4] = 20 mg oral, fasting, 24 subjects

Long-term stability of stock solution, time with no significant change (Stock solution stability) | Short-term stability of stock solution, time remained stable (Stock solution stability; room temperature) | Time found stable in plasma at room temperature ([1]; controlled blank plasma) | Time stable in extracted plasma samples, room temperature ([1]; extracted plasma samples) | Whole blood stability, time with no evidence of degradation (Whole blood stability) | Intra subject variation of AUC 0-inf [2, 4] | Intra subject variation of AUC 0–168 h [2, 4] | Intra subject variation of Cmax [2, 4] | Cmax ([2]; male, human, plasma, po, 20 mg) | Tmax ([2]; male, human, plasma, po, 20 mg) | half-life ([2]; male, human, plasma, po, 20 mg) | Ratios of mean log-transformed Cmax, AUC0–168 h and AUC0-inf and their 90% confidence intervals ([2]; test vs reference, overall range, acceptance criterion 80%–125%) | SMILES | Selectivity for PDE-5 over PDE-1–4 and PDE-7–10 (PDE-5) | Bioavailability [3] | Fraction of the metabolized drug excreted in the urine [3] | Selectivity for PDE-5 over other PDE isozymes (PDE-5)
up to 10 days | up to 7 h |  |  |  |  |  |  |  |  |  |  | [2H]C([2H])([2H])N1CC(=O)N2[C@H](c3ccc4c(c3)OCO4)c3[nH]c4ccccc4c3C[C@@H]2C1=O [TAD-d3, tadalafil-d3] |  |  |  | 
up to 10 days |  | up to 12 h | 12 h | up to 2 h | 11.56 % CV | 10.09 % CV | 9.53 % CV | 396 ng/mL | ~2.37 h | 18.6 ± 2.47 h | 99.2% to 110.9 | CN1CC(=O)N2[C@H](c3ccc4c(c3)OCO4)c3[nH]c4ccccc4c3C[C@@H]2C1=O [tadalafil] | 1000 times | approximately 80% | one third | 
 |  |  |  |  |  |  |  |  |  |  |  | CCCc1nn(C)c2c(=O)[nH]c(-c3cc(S(=O)(=O)N4CCN(C)CC4)ccc3OCC)nc12 [sildenafil] |  |  |  | 41 times
